Experimental data as given in ChEMBL document CHEMBL1649213, “The arabinosyltransferase EmbC is inhibited by ethambutol in Mycobacterium tuberculosis” (2009).
Converted amounts (≈) assume the structure as drawn. The source made the active and inactive calls. The calls are words filed in the database; no cut-off is given here.

Experiments:
[1] = tested on: Mycolicibacterium smegmatis; assay: Antimicrobial activity against Mycobacterium smegmatis expressing EmbC M286L mutant gene after 48 hrs by agar proportion method; assay type: functional
[2] = tested on: Mycolicibacterium smegmatis; assay: Antimicrobial activity against Mycobacterium smegmatis expressing EmbC M286I mutant gene after 48 hrs by agar proportion method; assay type: functional
[3] = tested on: Mycolicibacterium smegmatis; assay: Antimicrobial activity against Mycobacterium smegmatis expressing EmbC D280G mutant gene at 32 ug/ml after 48 hrs; assay type: functional, organism-based
[4] = tested on: Mycobacterium tuberculosis; assay: Antimicrobial activity against Mycobacterium tuberculosis expressing EmbC gene after 48 hrs by agar proportion method; assay type: functional
[5] = tested on: T1, Probable arabinosyltransferase A (Mycobacterium smegmatis (strain ATCC 700084 / mc(2)155)), A0R612 [D280G]; assay: Inhibition of Mycobacterium smegmatis EmbC D280G mutant assessed as effect on LAM production at 32ug/ml after 2 hrs by immunoblotting; conditions: Mycolicibacterium smegmatis
T1 sequence (whole entry): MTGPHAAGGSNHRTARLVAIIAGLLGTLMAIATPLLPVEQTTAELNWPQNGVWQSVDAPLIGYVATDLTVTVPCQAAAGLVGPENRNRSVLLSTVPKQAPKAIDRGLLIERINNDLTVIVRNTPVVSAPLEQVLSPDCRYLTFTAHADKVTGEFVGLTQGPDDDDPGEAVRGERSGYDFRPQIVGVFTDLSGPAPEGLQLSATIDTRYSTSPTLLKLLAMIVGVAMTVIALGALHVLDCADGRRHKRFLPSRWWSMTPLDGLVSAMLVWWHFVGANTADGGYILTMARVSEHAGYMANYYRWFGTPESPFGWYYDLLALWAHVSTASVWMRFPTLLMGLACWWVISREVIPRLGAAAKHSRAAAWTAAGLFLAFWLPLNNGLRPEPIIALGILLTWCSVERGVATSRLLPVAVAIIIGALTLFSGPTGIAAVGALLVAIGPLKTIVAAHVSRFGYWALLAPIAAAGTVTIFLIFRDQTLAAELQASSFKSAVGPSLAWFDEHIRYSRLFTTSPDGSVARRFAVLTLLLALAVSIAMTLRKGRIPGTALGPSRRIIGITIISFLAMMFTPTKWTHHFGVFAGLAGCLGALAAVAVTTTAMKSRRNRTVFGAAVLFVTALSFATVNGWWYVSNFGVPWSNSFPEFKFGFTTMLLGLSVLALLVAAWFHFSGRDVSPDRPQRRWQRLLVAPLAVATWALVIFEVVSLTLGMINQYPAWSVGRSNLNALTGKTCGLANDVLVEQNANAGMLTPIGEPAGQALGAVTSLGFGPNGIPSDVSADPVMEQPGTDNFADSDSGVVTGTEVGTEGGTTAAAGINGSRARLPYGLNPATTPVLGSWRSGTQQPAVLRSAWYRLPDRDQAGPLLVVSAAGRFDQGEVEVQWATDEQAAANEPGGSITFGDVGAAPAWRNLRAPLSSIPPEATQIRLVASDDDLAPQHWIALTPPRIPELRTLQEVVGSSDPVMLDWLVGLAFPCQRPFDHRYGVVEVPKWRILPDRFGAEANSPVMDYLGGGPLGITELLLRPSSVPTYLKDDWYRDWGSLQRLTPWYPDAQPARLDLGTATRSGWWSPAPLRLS

[6] = tested on: Mycobacterium tuberculosis; assay: Inhibition of Mycobacterium tuberculosis EmbC assessed as effect on LAM production at 1 ug/ml after 2 hrs by immunoblotting
Procedure, shortened: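 M. tuberculosis grown in 7H9 plus 10% OADC with hygromycin 100 µg/ml, kanamycin 20 µg/ml and EMB 0 to 128 µg/ml for 14 days. Cells extracted in phenol-water (1:1) at 80°C for 2 h, then chloroform added. Aqueous phase run on denaturing, nonreducing acrylamide gels with periodic acid-Schiff staining or CS-35 anti-LAM immunoblot.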

[7] = tested on: Mycolicibacterium smegmatis; assay: Antimicrobial activity against Mycobacterium smegmatis expressing EmbC M286V mutant gene at 32 ug/ml after 48 hrs; assay type: functional, organism-based
[8] = tested on: Mycolicibacterium smegmatis; assay: Antimicrobial activity against Mycobacterium smegmatis expressing EmbC M286I mutant gene at 32 ug/ml; assay type: functional, organism-based
[9] = tested on: Mycobacterium tuberculosis; assay: Antimicrobial activity against Mycobacterium tuberculosis expressing EmbC gene after 48 hrs; assay type: functional
[10] = tested on: Mycobacterium tuberculosis; assay: Antimicrobial activity against Mycobacterium tuberculosis embA gene after 48 hrs by agar proportion method; assay type: functional
[11] = tested on: Mycolicibacterium smegmatis; assay: Antimicrobial activity against Mycobacterium smegmatis expressing EmbC M286L mutant gene at 32 ug/ml after 48 hrs; assay type: functional, organism-based
[12] = tested on: Mycolicibacterium smegmatis; assay: Antimicrobial activity against Mycobacterium smegmatis expressing EmbC M286V mutant gene after 48 hrs by agar proportion method; assay type: functional
[13] = tested on: Mycolicibacterium smegmatis; assay: Antimicrobial activity against Mycobacterium smegmatis expressing EmbC D280G mutant gene after 48 hrs by agar proportion method; assay type: functional
[14] = tested on: Mycolicibacterium smegmatis; assay: Antimicrobial activity against Mycobacterium smegmatis expressing EmbC gene after 48 hrs by agar proportion method; assay type: functional, organism-based

CC[C@@H](CO)NCCN[C@@H](CC)CO [ETHAMBUTOL]
MIC [1]: 64 µg/mL (≈ 313 µM)
MIC [2]: 32 µg/mL (≈ 157 µM)
Activity [3]: inactive
MIC90 [4]: 1 µg/mL (≈ 4.89 µM)
inhibition [5]: Active
inhibition [6]: Active
Activity [7]: inactive
Activity [8]: inactive
MIC [9]: 3 µg/mL (≈ 14.7 µM)
MIC [10]: 3 µg/mL (≈ 14.7 µM)
Activity [11]: inactive
MIC [12]: 32 µg/mL (≈ 157 µM)
MIC [13]: 64 µg/mL (≈ 313 µM)
MIC [14]: inactive
